Data as given in ChEMBL document CHEMBL4342508, “Discovery and Pharmacokinetics of Sulfamides and Guanidines as Potent Human Arginase 1 Inhibitors” (ACS Med Chem Lett, 2020).
Blank lines part the entries; values can stand above or below the molecule they belong to.

Assays:
Conditions in all cases: in vivo
[1] = Oral bioavailability in Sprague-Dawley rat at 10 mg/kg measured up to 24 hrs by LC-MS/MS analysis; format: ADME, organism-based
[2] = Clearance in Sprague-Dawley rat at 3 mg/kg, iv measured up to 24 hrs by LC-MS/MS analysis; format: ADME, organism-based
[3] = Oral bioavailability in rat; format: ADME, organism-based
How it was run: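 Male Sprague–Dawley rats were dosed at 3 mg/kg i.v. and 10 mg/kg p.o., and plasma concentrations were followed over time for up to 24 h after dosing. Oral bioavailability comes from the p.o. versus i.v. plasma exposure profiles.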

[4] = Clearance in rat; format: ADME
[5] = Mean residence time in BALB/c mouse at 3 mg/kg, iv measured up to 24 hrs by LC-MS/MS analysis; format: ADME, organism-based
[6] = Mean residence time in Sprague-Dawley rat at 3 mg/kg, iv measured up to 24 hrs by LC-MS/MS analysis; format: ADME, organism-based
How it was run: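 Male Sprague–Dawley rats dosed with the hydrochloride salt at 3 mg/kg i.v. or 10 mg/kg p.o.; plasma concentration–time profiles followed over 24 h, with PK parameters derived from them. Oral bioavailability comes from comparing the p.o. and i.v. arms.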

Compound: N[C@@H](CCCCB(O)O)C(=O)O
bioavailability [1]: 89%
clearance [2]: 2.3 mL/min/kg

Compound: C[C@H](N)C(=O)N1C[C@H](CCCB(O)O)[C@](N)(C(=O)O)C1
bioavailability [3]: 52%
clearance [4]: 10 mL/min/kg

Compound: NC(CCCCB(O)O)(CNS(N)(=O)=O)C(=O)O (configuration not stated)
MRT [5]: 48.6 min

Second part, the molecule after the results:

MRT [5]: 15.6 min
Compound: N=C(N)NCC(N)(CCCCB(O)O)C(=O)O (configuration not stated)

MRT [6]: 715 min
Compound: N=C(N)NC[C@](N)(CCCCB(O)O)C(=O)O
